Measurements as given in ChEMBL document CHEMBL4265907, “Design, synthesis and pharmacological evaluation of N4,N6-disubstituted pyrimidine-4,6-diamine derivatives as potent EGFR inhibitors in non-small cell lung cancer” (Eur J Med Chem, 2018).
The source made the active and inactive calls. No cut-off for these calls is given here.

Assays:
[1] = Half life in Sprague-Dawley rat at 30 mg/kg, po by UPLC-MS/MS analysis; type: ADME, organism-based; settings: in vivo
Method in brief: (§1)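 Four female and four male Sprague-Dawley rats, 200-220 g, fasted 12 h, then given a single oral dose of 30 mg/kg as a 0.5% CMC-Na suspension. Blood sampled at 0.083, 0.25, 0.5, 1, 2, 4, 8 and 24 h, plasma separated by centrifugation at 4000 r/min for 10 min, and analysed by UPLC–MS/MS. Parameters reported as mean ± SD, n=6.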

[2] = target: T1, Epidermal growth factor receptor (Homo sapiens, UniProt P00533); assay: Inhibition of EGFR in human HCC827 cells assessed as decrease in EGF-induced AKT phosphorylation by Western blot method; type: cell-based
T1 sequence (P00533 whole entry): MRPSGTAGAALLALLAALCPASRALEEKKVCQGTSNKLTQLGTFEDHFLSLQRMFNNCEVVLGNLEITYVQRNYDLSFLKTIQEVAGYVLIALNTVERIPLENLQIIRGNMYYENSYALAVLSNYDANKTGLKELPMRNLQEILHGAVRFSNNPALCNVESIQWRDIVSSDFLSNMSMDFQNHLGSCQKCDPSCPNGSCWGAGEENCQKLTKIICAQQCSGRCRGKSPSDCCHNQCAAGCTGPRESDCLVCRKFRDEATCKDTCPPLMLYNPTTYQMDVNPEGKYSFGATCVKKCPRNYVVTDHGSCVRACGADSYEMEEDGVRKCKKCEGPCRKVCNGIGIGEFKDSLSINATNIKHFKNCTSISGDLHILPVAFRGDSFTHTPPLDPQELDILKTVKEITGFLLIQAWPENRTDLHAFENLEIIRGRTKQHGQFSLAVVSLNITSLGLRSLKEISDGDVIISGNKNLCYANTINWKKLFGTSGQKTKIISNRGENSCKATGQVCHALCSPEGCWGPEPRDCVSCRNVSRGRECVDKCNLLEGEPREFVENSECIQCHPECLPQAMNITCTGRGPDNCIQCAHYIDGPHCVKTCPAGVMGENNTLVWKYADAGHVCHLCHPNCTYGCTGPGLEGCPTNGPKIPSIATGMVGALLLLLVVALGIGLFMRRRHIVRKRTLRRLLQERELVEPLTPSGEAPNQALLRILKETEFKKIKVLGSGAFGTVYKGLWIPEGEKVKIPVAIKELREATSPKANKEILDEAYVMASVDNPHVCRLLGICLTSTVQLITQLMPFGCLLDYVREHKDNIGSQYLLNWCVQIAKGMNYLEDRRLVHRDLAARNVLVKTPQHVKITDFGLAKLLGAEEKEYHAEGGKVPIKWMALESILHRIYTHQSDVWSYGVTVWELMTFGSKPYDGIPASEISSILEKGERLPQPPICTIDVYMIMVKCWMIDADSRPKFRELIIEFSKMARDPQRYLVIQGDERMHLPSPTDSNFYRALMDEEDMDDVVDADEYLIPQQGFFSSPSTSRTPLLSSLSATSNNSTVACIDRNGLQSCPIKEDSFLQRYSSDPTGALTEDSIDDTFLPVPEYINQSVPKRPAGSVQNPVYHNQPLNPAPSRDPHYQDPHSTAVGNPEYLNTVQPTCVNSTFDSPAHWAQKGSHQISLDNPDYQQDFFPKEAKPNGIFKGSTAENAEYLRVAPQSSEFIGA
Method in brief: (§2)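 Cell lysates prepared in protein lysis buffer and cleared at 12,000 g for 10 min at 4 °C. 50 μg protein per lane was run on a gel, transferred to PVDF and immunoblotted, with GAPDH as the loading control.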

[3] = system: NCI-H1975; assay: Cell cycle arrest in human NCI-H1975 cells assessed as accumulation at G2/M phase after 24 hrs by propidium iodide staining based flow cytometry; type: functional
Method in brief: (§3)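 NCI-H1975 cells (2×10^5) seeded in 6-well plates overnight, then treated 24 h at 50, 100, 250 or 500 nM; 1‰ DMSO medium as control. Cells harvested, washed in cold PBS, fixed in 70% cold ethanol at −20 °C overnight, stained with PI/RNase buffer and analysed by flow cytometry. n=3.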

[4] = system: HCC827; assay: Induction of apoptosis in human HCC827 cells assessed as early apoptotic cells at 1000 nM after 48 hrs by Annexin V-FITC/PI staining based flow cytometry (reference value: 2.83%); type: functional
[5] = target: T1, Epidermal growth factor receptor; assay: Inhibition of EGF-induced EGFR autophosphorylation at Y1068 residues in human HCC827 cells by Western blot method; type: cell-based; method in brief: as §2
[6] = system: NCI-H3255; assay: Induction of apoptosis in human H3255 cells assessed as early apoptotic cells at 1000 nM after 48 hrs by Annexin V-FITC/PI staining based flow cytometry (reference value: 3.22%); type: functional
[7] = target: T1, Epidermal growth factor receptor; assay: Inhibition of EGFR in human HCC827 cells assessed as decrease in EGF-induced ERK1/2 phosphorylation by Western blot method; type: cell-based; method in brief: as §2
[8] = system: NCI-H1975; assay: Cell cycle arrest in human NCI-H1975 cells assessed as accumulation at G2/M phase at 100 to 500 nM after 24 hrs by propidium iodide staining based flow cytometry; type: functional; method in brief: as §3
[9] = system: NCI-H3255; assay: Induction of apoptosis in human H3255 cells assessed as necrotic cells at 1000 nM after 48 hrs by Annexin V-FITC/PI staining based flow cytometry (reference value: 7.06%); type: functional
[10] = AUC (0 to infinity) in Sprague-Dawley rat at 30 mg/kg, po by UPLC-MS/MS analysis; type: ADME, organism-based; set-up: dose 30 mg/kg, route oral, time infinity; settings: in vivo; method in brief: as §1
[11] = system: HCC827; assay: Induction of apoptosis in human HCC827 cells assessed as viable cells at 250 nM after 48 hrs by Annexin V-FITC/PI staining based flow cytometry (reference value: 94.6%); type: functional; settings: HCC827, 48 h, read-out: Activity
[12] = MRT (0 to t) in Sprague-Dawley rat at 30 mg/kg, po by UPLC-MS/MS analysis; type: ADME, organism-based; settings: in vivo
Method in brief: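 Male and female Sprague-Dawley rats (200–220 g) were fasted 12 h and given a single oral dose of 30 mg/kg as a 0.5% CMC-Na suspension. Blood was sampled at 0.083, 0.25, 0.5, 1, 2, 4, 8 and 24 h and centrifuged at 4000 r/min for 10 min. Plasma was quantified by UPLC–MS/MS.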

[13] = system: A-431; assay: Induction of apoptosis in human A431 cells assessed as viable cells at 250 nM after 48 hrs by Annexin V-FITC/PI staining based flow cytometry (reference value: 90.3%); type: functional; settings: A-431, 48 h, read-out: Activity
[14] = system: Mus musculus; assay: Toxicity in BALB/C nude mouse xenografted with human PC9 cells at 15 to 30 mg/kg, ip qd administered for 19 days measured for 23 days; type: organism-based; settings: in vivo, 552 h
Method in brief: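 Six-week-old BALB/C-nu mice were injected subcutaneously in the right flank with about 2×10^6 PC-9 cells. At a tumour size of ~0.2-0.4 cm³ they were randomised, 5 mice/group. Drug was given in DMSO:Span-80:ddH₂O 2:1:50, ip, daily at 15 or 30 mg/kg for 19 days; vehicle group included. Tumour volume = (W²×L)/2.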

[15] = system: NCI-H3255; assay: Induction of apoptosis in human H3255 cells assessed as viable cells at 250 nM after 48 hrs by Annexin V-FITC/PI staining based flow cytometry (reference value: 87.9%); type: functional; settings: NCI-H3255, 48 h, read-out: Activity
[16] = target: T1, Epidermal growth factor receptor; assay: Inhibition of EGF-induced EGFR autophosphorylation at Y1068 residues in human H3255 cells by Western blot method; type: cell-based; method in brief: as §2
[17] = system: A-431; assay: Induction of apoptosis in human A431 cells assessed as late apoptotic cells at 250 nM after 48 hrs by Annexin V-FITC/PI staining based flow cytometry (reference value: 2.11%); type: functional
[18] = system: NCI-H3255; assay: Induction of apoptosis in human H3255 cells assessed as necrotic cells at 500 nM after 48 hrs by Annexin V-FITC/PI staining based flow cytometry (reference value: 7.06%); type: functional
[19] = system: NCI-H1975; assay: Induction of apoptosis in human NCI-H1975 cells assessed as late apoptotic cells at 1000 nM after 48 hrs by Annexin V-FITC/PI staining based flow cytometry (reference value: 1.91%); type: functional
[20] = system: A-431; assay: Induction of apoptosis in human A431 cells assessed as early apoptotic cells after 48 hrs by Annexin V-FITC/PI staining based flow cytometry; type: functional, cell-based
[21] = system: NCI-H1975; assay: Induction of apoptosis in human NCI-H1975 cells assessed as viable cells at 250 nM after 48 hrs by Annexin V-FITC/PI staining based flow cytometry (reference value: 93.7%); type: functional; settings: NCI-H1975, 48 h, read-out: Activity
[22] = system: HCC827; assay: Induction of apoptosis in human HCC827 cells assessed as late apoptotic cells at 250 nM after 48 hrs by Annexin V-FITC/PI staining based flow cytometry (reference value: 1.15%); type: functional
[23] = system: NCI-H3255; assay: Induction of apoptosis in human H3255 cells assessed as early apoptotic cells at 500 nM after 48 hrs by Annexin V-FITC/PI staining based flow cytometry (reference value: 3.22%); type: functional
[24] = system: A-431; assay: Induction of apoptosis in human A431 cells assessed as necrotic cells at 250 nM after 48 hrs by Annexin V-FITC/PI staining based flow cytometry (reference value: 4.16%); type: functional
[25] = system: A-431; assay: Induction of apoptosis in human A431 cells assessed as early apoptotic cells at 1000 nM after 48 hrs by Annexin V-FITC/PI staining based flow cytometry (reference value: 3.40%); type: functional
[26] = system: NCI-H1975; assay: Induction of apoptosis in human NCI-H1975 cells assessed as viable cells at 1000 nM after 48 hrs by Annexin V-FITC/PI staining based flow cytometry (reference value: 93.7%); type: functional; settings: NCI-H1975, 48 h, read-out: Activity
[27] = system: A-431; assay: Induction of apoptosis in human A431 cells assessed as early apoptotic cells at 250 nM after 48 hrs by Annexin V-FITC/PI staining based flow cytometry (reference value: 3.40%); type: functional

What does the source list for `COc1cccc(Nc2cc(Nc3cc(OC)ccc3OC)ncn2)c1`?
half-life [1]: 4.17 h; inhibition [2]: Dose-dependent effect; Activity [3]: Dose-dependent effect; Activity [4]: 19.6%; inhibition [5]: Dose-dependent effect; Activity [6]: 17.6%; inhibition [7]: Dose-dependent effect; Activity [8]: Active; Activity [9]: 6.35%; AUC(0-inf) [10]: 5820 ng·h/mL; viability at 0.25 µM [11]: 61.9%; MRT last [12]: 6.66 h; viability at 0.25 µM [13]: 79.3%; Activity [14]: Non-Toxic; viability at 0.25 µM [15]: 79.2%; inhibition [16]: Dose-dependent effect; Activity [17]: 6.5%; Activity [18]: 4.88%; Activity [19]: 18.2%; Activity [20]: Dose-dependent effect; viability at 0.25 µM [21]: 56.1%; Activity [22]: 10.2%; Activity [23]: 11.5%; Activity [24]: 3.41%; Activity [25]: 18.1%; viability at 1 µM [26]: 46.4%; Activity [27]: 10.8%
